Activity calls are given as the source filed them. No cut-off for these calls is given here.
Assays:
Hepatitis C virus [1] = assay: Antiviral activity against Hepatitis C virus genotype 1a infected in human assessed as reduction in plasma HCV RNA level administered for 10 days measured on day 11; assay type: functional, organism-based; settings: Hepacivirus hominis, subtype 1a
Summary of the method: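 HCV genotype 1a- and 1b-infected patients received oral 1000 mg b.i.d. together with an NS3/4A protease inhibitor at 150 mg q.d. for 10 days. The read-out was the median decrease in plasma HCV RNA (log10 IU/mL) at day 11.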

Hepatitis C virus [2] = assay: Antiviral activity against Hepatitis C virus genotype 1b harboring NS5B NNI-1 site V494A mutant infected in human HuH7 by luciferase reporter gene assay relative to wild-type HCV genotype 1b; assay type: functional, Hepacivirus hominis, Huh-7
Hepatitis C virus [3] = assay: Antiviral activity against Hepatitis C virus harboring […] A156V mutant infected in human HuH7 by luciferase reporter gene assay; assay type: functional, organism-based; settings: Hepacivirus hominis; Huh-7
Hepatitis C virus [4] = assay: Antiviral activity against Hepatitis C virus harboring NS5B M414T mutant infected in human HuH7 by luciferase reporter gene assay; assay type: functional, organism-based; settings: Hepacivirus hominis; Huh-7
Plasma = assay: Fraction unbound in human plasma; assay type: ADME, cell-free
Homo sapiens [5] = assay: Toxicity in HCV genotype 1-infected patient assessed as gastrointestinal side-effects at 500 to 1000 mg, po bid for 5 days followed by morning dose on day 6; assay type: organism-based; settings: in vivo, 120 h
Summary of the method: (§1)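 HCV genotype 1-infected patients given oral b.i.d. doses of 500 or 1000 mg for 5 days plus a morning dose on day 6, in hydroxypropyl-β-cyclodextrin vehicle; adverse events with grading, laboratory parameters, vital signs, food consumption, appetite and ECG monitored.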

Hepatitis C virus [6] = assay: Antiviral activity against Hepatitis C virus genotype 2b infected in human HuH7 by transient replicon assay; assay type: functional, organism-based, Hepacivirus hominis; settings: Huh-7
Summary of the method: (§2)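 Transient replicon assay using chimeric replicons whose NS5B region is derived from patient isolates of the stated genotype.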

[7] = Cytotoxicity against human MRC5 cells after 3 days by resazurin-based fluorescence analysis; assay type: cell-based
Homo sapiens [8] = assay: Toxicity in human assessed as grade-4 adverse events at 300 to 1250 mg, po bid for 5 days followed by morning dose on day 6; assay type: organism-based; settings: in vivo, 120 h
Summary of the method: (§3)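 Oral b.i.d. dosing for 5 days plus a single morning dose on day 6, in a hydroxypropyl-β-cyclodextrin vehicle. Healthy volunteers received 300, 1000 or 1250 mg; HCV genotype 1-infected patients received 500 or 1000 mg. Monitoring covered adverse events graded by severity, laboratory parameters, vital signs, food consumption, appetite and ECG.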

[9] = Binding affinity to His6-tagged Hepatitis C virus Con 1b NS5B delta21 RNA dependent RNA polymerase expressed in Escherichia coli Rosetta 2 (DE3) by surface plasmon resonance analysis; parameters: species or system Hepatitis C virus (isolate Con1)
Summary of the method: (§4)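 Surface plasmon resonance binding to NS5B polymerase of the stated genotype; association and dissociation rate constants measured, from which Kd and residence half-life were derived; median Kd reported.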

Hepatitis C virus [10] = assay: Antiviral activity against Hepatitis C virus genotype 1b infected in human HuH7 assessed as clearance of replicon cells at 3.75 uM preincubated for 2 weeks followed by 3 week rebound phase by RT-PCR analysis; assay type: functional, organism-based; settings: Hepacivirus hominis, Huh-7
Summary of the method: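 Clearance-and-rebound test in Huh7-Luc genotype 1b replicon cells. Cells were incubated with inhibitor (3.75 μM alone) for 14 days, then held for a 3-week rebound phase without inhibitor. Replicon RNA was followed for clearance and rebound.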

Hepatitis C virus [11] = assay: Antiviral activity against Hepatitis C virus genotype 1b infected in human HuH7 assessed as suppression of formation of resistant colonies at 1.5 uM preincubated for 2 weeks followed by 3 week rebound phase by RT-PCR analysis; assay type: functional, organism-based; settings: Hepacivirus hominis, Huh-7
Summary of the method: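 Huh7-Luc genotype 1b replicon cells were incubated for 14 days with the NNI alone (up to 3.75 μM), with TMC435 alone, or with both. A 3-week rebound phase without inhibitor followed, tracking replicon RNA clearance. A parallel colony formation run exposed the cells for 2−3 weeks and scored resistant colonies.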

Homo sapiens [12] = assay: Toxicity in HCV genotype 1-infected patient assessed as effect on food consumption at 500 to 1000 mg, po bid for 5 days followed by morning dose on day 6; assay type: organism-based; settings: in vivo, 120 h; summary of the method: as §1
Hepatitis C virus [13] = assay: Antiviral activity against Hepatitis C virus genotype 1b infected in human assessed as log10 reduction in HCV RNA level at 1000 mg, po bid for 5 days followed by morning dose on day 6 relative to control; assay type: functional, Hepacivirus hominis
Summary of the method: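 Oral b.i.d. dosing of HCV genotype 1-infected patients at 500 mg or 1000 mg for 5 days, plus a morning dose on day 6, in hydroxypropyl-β-cyclodextrin vehicle. Read-out was the median maximum decrease in plasma HCV RNA from baseline (log10), using patients with HCV RNA data available up to Day 6.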

Homo sapiens [14] = assay: Toxicity in HCV genotype 1-infected patient assessed as effect on laboratory parameters at 500 to 1000 mg, po bid for 5 days followed by morning dose on day 6; assay type: organism-based; settings: in vivo, 120 h; summary of the method: as §1
Hepatitis C virus [15] = assay: Antiviral activity against Hepatitis C virus harboring NS5B M423T mutant infected in human HuH7 by luciferase reporter gene assay; assay type: functional, organism-based; settings: Hepacivirus hominis; Huh-7
Hepatitis C virus [16] = assay: Antiviral activity against Hepatitis C virus genotype 1a infected in human HuH7 by transient replicon assay; assay type: functional, organism-based, Hepacivirus hominis; settings: subtype 1a, Huh-7; summary of the method: as §2
Homo sapiens [17] = assay: Toxicity in human assessed as effect on laboratory parameters at 300 to 1250 mg, po bid for 5 days followed by morning dose on day 6; assay type: organism-based; settings: in vivo, 120 h
Summary of the method: (§5)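 Healthy volunteers given oral b.i.d. doses of 300, 1000 or 1250 mg for 5 days plus a morning dose on day 6, in hydroxypropyl-β-cyclodextrin vehicle; adverse events, laboratory parameters, vital signs, food consumption, appetite, ECG and plasma 4-β-hydroxycholesterol (CYP3A4 induction marker) monitored.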

[18] = Cytotoxicity against human HuH7 cells; assay type: cell-based, Huh-7
[19] = Drug uptake in Sprague-Dawley rat liver at 10 mg/kg, po after 7 hrs; assay type: ADME, organism-based; parameters: dose 10 mg/kg, route oral; settings: read-out: Drug uptake
Hepatitis C virus [20] = assay: Antiviral activity against Hepatitis C virus genotype 1b infected in human HuH7 cells after 72 hrs by luciferase reporter gene assay; assay type: functional, organism-based, Hepacivirus hominis; settings: Huh-7, 72 h
Hepatitis C virus [21] = assay: Antiviral activity against Hepatitis C virus harboring NS5B S96T mutant infected in human HuH7 by luciferase reporter gene assay; assay type: functional, organism-based; settings: Hepacivirus hominis; Huh-7
[22] = system: Hepatitis C virus subtype 1b
Homo sapiens [23] = assay: Toxicity in human assessed as gastrointestinal side-effects at 300 to 1250 mg, po bid for 5 days followed by morning dose on day 6; assay type: organism-based; settings: in vivo, 120 h; summary of the method: as §3
Homo sapiens [24] = assay: Toxicity in HCV genotype 1-infected patient assessed as grade-4 adverse events at 500 to 1000 mg, po bid for 5 days followed by morning dose on day 6; assay type: organism-based; settings: in vivo, 120 h; summary of the method: as §1
Hepatitis C virus [25] = assay: Antiviral activity against Hepatitis C virus harboring NS5B C316Y mutant infected in human HuH7 by luciferase reporter gene assay; assay type: functional, organism-based; settings: Hepacivirus hominis; Huh-7
Homo sapiens [26] = assay: Toxicity in HCV genotype 1-infected patient assessed as effect on vital signs at 500 to 1000 mg, po bid for 5 days followed by morning dose on day 6; assay type: organism-based; settings: in vivo, 120 h; summary of the method: as §1
Hepatitis C virus [27] = assay: Antiviral activity against Hepatitis C virus harboring NS5B S282T mutant infected in human HuH7 by luciferase reporter gene assay; assay type: functional, organism-based; settings: Hepacivirus hominis; Huh-7
[28] = Cytotoxicity against HEK293T cells after 3 days by resazurin-based fluorescence analysis; assay type: cell-based, HEK-293T; settings: human
[29] = Binding affinity to Hepatitis C virus genotype 1a NS5B by surface plasmon resonance analysis; parameters: species or system Hepatitis C virus subtype 1a; summary of the method: as §4
Homo sapiens [30] = assay: Toxicity in human assessed as effect on appetite at 300 to 1250 mg, po bid for 5 days followed by morning dose on day 6; assay type: organism-based; settings: in vivo, 120 h; summary of the method: as §5

COc1ccc2c(c1)C=C1Cn3c-2c(C2CCCCC2)c2ccc(cc23)C(=O)NS(=O)(=O)N(C)CCOCCN(C)C1=O [TMC-647055]
Activity (Hepatitis C virus [1]): Active
fold change (FC) (Hepatitis C virus [2]): 3
Activity (Hepatitis C virus [3]): Active
Activity (Hepatitis C virus [4]): Active
Fu (Plasma): 0.3%
Activity (Homo sapiens [5]): Toxic
EC50 (Hepatitis C virus [6]): > 28000 nM
CC50 at 72 h [7]: > 50000 nM
Activity (Homo sapiens [8]): Non-toxic
Kd [9]: 4.1 nM
Activity (Hepatitis C virus [10]): inactive
Activity (Hepatitis C virus [11]): Active
Activity (Homo sapiens [12]): Non-toxic
FC (Hepatitis C virus [13]): 3.4
Activity (Homo sapiens [14]): Non-toxic
Activity (Hepatitis C virus [15]): Active
EC50 (Hepatitis C virus [16]): 48 nM
Activity (Homo sapiens [17]): Non-toxic
CC50 [18]: 42100 nM
concentration at 7 h [19]: 7800 ng/g
EC50 (Hepatitis C virus [20]): 77 nM
Activity (Hepatitis C virus [21]): Active
T1/2 [22]: 2.17 h
Activity (Homo sapiens [23]): Toxic
Activity (Homo sapiens [24]): Non-toxic
Activity (Hepatitis C virus [25]): Active
Activity (Homo sapiens [26]): Non-toxic
Activity (Hepatitis C virus [27]): Active
CC50 at 72 h [28]: > 50000 nM
Kd [29]: 7.3 nM
Activity (Homo sapiens [30]): Non-toxic
